{"data": "Assay results from different studies", "note": "Lines come from different studies, so protocols differ."}
{"SMILES": "CNC(=O)[C@@H](NC(=O)c1cc(OCC2(C)COC2)c(C2CC2)cn1)C(C)(C)C", "medium": "PAMPA", "Papp": "5.17 ×10⁻⁶ cm/s"}
{"SMILES": "COc1ccc(C[C@@H]2NC(=O)[C@@H](CC(C)C)NC(=O)[C@H](C)NC(=O)[C@H](CC(C)C)NC(=O)[C@@H](CC(C)C)NC(=O)[C@H]3CCCN3C2=O)cc1", "medium": "PAMPA", "concentration": "10 µM", "time": "7 h", "Papp": "19 ×10⁻⁶ cm/s"}
{"SMILES": "O=C(Nc1ccc2c(c1)B(O)OC2)c1cccc(OCc2c(Cl)cccc2Cl)c1", "medium": "PAMPA", "concentration": "200 µM", "time": "5 h", "pH": "pH 7.4", "Papp": "0.91 ×10⁻⁶ cm/s"}
{"SMILES": "NC(=O)[C@@H]1CC(F)(F)CN1C(=O)c1ccc(N2CC(F)(F)C2)c(OCC2CC2)n1", "medium": "PAMPA", "Papp": "5.23 ×10⁻⁶ cm/s"}
{"SMILES": "CC[C@@H](C)[C@@H]1NC(=O)[C@@H](Cc2ccc(Cl)cc2)NC(=O)CN(C)C(=O)[C@H]([C@H](C)CC)NC(=O)[C@@H](Cc2ccc(Cl)cc2)NC(=O)CN(C)C1=O", "medium": "PAMPA", "Papp": "33 ×10⁻⁶ cm/s"}
{"SMILES": "O=C(Nc1cccc(B(O)O)c1)c1cccc(OCc2ccccc2)c1", "medium": "PAMPA", "concentration": "200 µM", "time": "5 h", "pH": "pH 7.4", "Papp": "0.1 ×10⁻⁶ cm/s"}
{"SMILES": "CC(NC(C)(C)C)C(=O)c1cccc(Cl)c1 (stereo not drawn)", "medium": "PAMPA-BBB", "concentration": "1 µM", "time": "18 h", "Papp": "16 ×10⁻⁶ cm/s"}
{"SMILES": "CC(C)[C@H]1C(=O)N[C@@H](CCCN=C(N)N)C(=O)NCC(=O)N[C@@H](CC(=O)O)C(=O)N[C@H](Cc2ccccc2)C(=O)N1C", "medium": "Caco-2", "Papp": "~0.1 ×10⁻⁶ cm/s"}
{"SMILES": "COCCOCCOCCOCCOc1c(OC)cc2cc(C(=O)N3C[C@@H](CCl)c4c3cc(O)c3[nH]c(C(=O)OC)cc43)[nH]c2c1OC", "medium": "PAMPA", "concentration": "1 µM", "time": "5 h", "pH": "pH 7.4", "Papp": "10 ×10⁻⁶ cm/s"}
{"SMILES": "Cn1c(=O)c2c(ncn2C)n(C)c1=O", "medium": "PAMPA", "concentration": "200 µM", "time": "5 h", "pH": "pH 7.4", "Papp": "11.7 ×10⁻⁶ cm/s"}
{"SMILES": "CC[C@@H](C)[C@@H]1NC(=O)[C@@H](Cc2ccc(OC)cc2)NC(=O)CN(C)C(=O)[C@H]([C@H](C)CC)NC(=O)[C@@H](Cc2ccc(OC)cc2)NC(=O)CN(C)C1=O", "medium": "PAMPA", "Papp": "29 ×10⁻⁶ cm/s"}
{"SMILES": "CN1CCN(C(c2ccc(Cl)cc2)c2ccc(Cl)cc2)CC1", "medium": "PAMPA", "Papp": "1020 ×10⁻⁶ cm/s"}
{"SMILES": "O=C1[O][Pt]2([NH][C@@H]3CCCC[C@H]3[NH]2)[O]C1=O (relative stereo)", "medium": "PAMPA", "pH": "pH 6.8", "Papp": "0.448 ×10⁻⁶ cm/s"}
{"SMILES": "O=C(Nc1ccc2c(c1)B(O)OC2)c1cccc(OCc2ccccc2)c1", "medium": "PAMPA", "concentration": "200 µM", "time": "5 h", "pH": "pH 7.4", "Papp": "0.14 ×10⁻⁶ cm/s"}
{"SMILES": "COc1ccc(C[C@@H]2NC(=O)[C@@H](CC(C)C)NC(=O)[C@H](CCSC)NC(=O)[C@H](CC(C)C)NC(=O)[C@@H](CC(C)C)NC(=O)[C@H]3CCCN3C2=O)cc1", "medium": "PAMPA", "concentration": "10 µM", "time": "7 h", "Papp": "13 ×10⁻⁶ cm/s"}
